Assay results reported in ChEMBL document CHEMBL1142832, “Potent 4-aminopiperidine based antimalarial agents” (Bioorg Med Chem Lett, 2005).

What follows are compounds tested on Plasmodium falciparum (assay: Inhibitory concentration against chloroquine-sensitive Plasmodium falciparum). Conditions: not given.
Assay type: functional, organism-based

Compound | IC50
CCN(CC)CCCNC1CCN(CC(c2ccccc2)c2ccccc2)CC1 | 30 nM
c1ccc(Oc2ccc(CNCCCNC3CCN(CC4CCCCC4)CC3)cc2)cc1 | 30 nM

Each compound was assayed on HFF (assay: Cytotoxicity of compound was determined in human foreskin fibroblast assay). Conditions: not given.
Assay type: functional
Outline: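 Human foreskin fibroblasts were assayed in quadruplicate, and the average toxicity value is reported in nM.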

Compound | Cytotoxicity
c1ccc(C(CN2CCC(NCCCN3CCCCC3)CC2)c2ccccc2)cc1 | 1200 nM
CCN(CC)CCCNC1CCN(CCc2ccc(Cl)cc2)CC1 | 2700 nM
CCN(CC)CCCNC1CCN(CCc2ccc(-c3ccccc3)cc2)CC1 | 1200 nM
CCN(CCCNC1CCN(CC(c2ccccc2)c2ccccc2)CC1)CCc1ccc(-c2ccccc2)cc1 | 7600 nM
CCN(CC)CCCNC1CCN(CCC2CCCCC2)CC1 | 2900 nM
CN(C)CCCNC1CCN(CC(c2ccccc2)c2ccccc2)CC1 | 1300 nM
CCN(CC)CCCNC1CCN(CC(c2ccccc2)c2ccccc2)CC1 | 9900 nM
CCNCCCNC1CCN(CC(c2ccccc2)c2ccccc2)CC1 | 2600 nM
CCN(CCCNC1CCN(CC(c2ccccc2)c2ccccc2)CC1)CC(c1ccccc1)c1ccccc1 | 9900 nM
c1ccc(C(CN2CCC(NCCCN3CCCC3)CC2)c2ccccc2)cc1 | 2500 nM
CCN(CCCNC1CCN(CC(c2ccccc2)c2ccccc2)CC1)CCc1ccc(Cl)cc1 | 2000 nM
CCN(CC)CCCNC1CCN(CC2CCCCC2)CC1 | 6000 nM
CCN(CCCNC1CCN(CC(c2ccccc2)c2ccccc2)CC1)CCC1CCCCC1 | 2100 nM
CCN(CCCNC1CCN(CC(c2ccccc2)c2ccccc2)CC1)CC1CCCCC1 | 2200 nM

Species: Homo sapiens
Assay: Percent remaining of compound was determined in human S9 liver microsomes at 1 hr
Conditions: Liver S9 fraction

Compound | level, % of control
CCN(CCCNC1CCN(CC(c2ccccc2)c2ccccc2)CC1)CCc1ccc(-c2ccccc2)cc1 | 45%

Each compound was assayed on Plasmodium falciparum (assay: Inhibition against multidrug-resistant Plasmodium falciparum infected erythrocytes). Conditions: not given.
Assay type: functional, organism-based
Outline: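 Multidrug-resistant P. falciparum Dd2 was grown in human red blood cells and assayed at the late ring stage. Parasite growth was read as [3H]-hypoxanthine incorporation. Each compound was run in duplicate, and the mean IC50 (nM) is reported.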

Compound | IC50
c1ccc(C(CN2CCC(NCCCN3CCCCC3)CC2)c2ccccc2)cc1 | 200 nM
CCN(CC)CCCNC1CCN(CCc2ccc(Cl)cc2)CC1 | 850 nM
CCN(CC)CCCNC1CCN(CCc2ccc(-c3ccccc3)cc2)CC1 | 400 nM
CCN(CCCNC1CCN(CC(c2ccccc2)c2ccccc2)CC1)CCc1ccc(-c2ccccc2)cc1 | 75 nM
CCN(CC)CCCNC1CCN(CCC2CCCCC2)CC1 | 920 nM
CN(C)CCCNC1CCN(CC(c2ccccc2)c2ccccc2)CC1 | 300 nM
CCN(CC)CCCNC1CCN(CC(c2ccccc2)c2ccccc2)CC1 | 900 nM
CCNCCCNC1CCN(CC(c2ccccc2)c2ccccc2)CC1 | 2500 nM
CCN(CCCNC1CCN(CC(c2ccccc2)c2ccccc2)CC1)CC(c1ccccc1)c1ccccc1 | 900 nM
c1ccc(C(CN2CCC(NCCCN3CCCC3)CC2)c2ccccc2)cc1 | 200 nM
CCN(CCCNC1CCN(CC(c2ccccc2)c2ccccc2)CC1)CCc1ccc(Cl)cc1 | 200 nM
CCN(CC)CCCNC1CCN(CC2CCCCC2)CC1 | 4300 nM
CCN(CCCNC1CCN(CC(c2ccccc2)c2ccccc2)CC1)CCC1CCCCC1 | 250 nM
CCN(CCCNC1CCN(CC(c2ccccc2)c2ccccc2)CC1)CC1CCCCC1 | 200 nM

Species: Mus musculus
Assay: Percent remaining of compound was determined in mouse S9 liver microsomes at 1 hr
Conditions: Liver S9 fraction

Compound | level, % of control
CCN(CCCNC1CCN(CC(c2ccccc2)c2ccccc2)CC1)CCc1ccc(-c2ccccc2)cc1 | 113%
